The target of one assay is T1, AKR1C2 (Homo sapiens, UniProt P52895).
T1 sequence (P52895 1-323): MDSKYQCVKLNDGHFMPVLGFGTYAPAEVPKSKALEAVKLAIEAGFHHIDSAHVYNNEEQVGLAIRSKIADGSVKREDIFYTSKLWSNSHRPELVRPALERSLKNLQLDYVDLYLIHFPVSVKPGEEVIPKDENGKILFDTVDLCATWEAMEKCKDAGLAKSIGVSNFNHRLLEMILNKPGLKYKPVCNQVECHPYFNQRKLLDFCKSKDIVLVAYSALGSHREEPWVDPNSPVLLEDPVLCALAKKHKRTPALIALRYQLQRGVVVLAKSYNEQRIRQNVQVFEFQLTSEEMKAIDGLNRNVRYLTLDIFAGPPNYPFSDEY
The assay can be described thus: Inhibition assay for recombinant AKR1C2. The format is biochemical. To be noted: for inhibition at 10 µM: pH 9, read-out: AKR1C2 Inhibition (%) 10 μM. The method, boiled down: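 Rates are followed as NADH absorbance increase at 340 nm, with recombinant AKR1C2 (0.3 µM, added last) and 180 µM final 1-acenaphthenol. The mix is 2.3 mM NAD⁺, 0.09 M potassium phosphate pH 9.0, 0.005% Triton X-114 and 0.05% DMSO, plus test compound in DMSO. Duplicates, two independent experiments. IC50 is fitted from residual activity vs log concentration; inhibition mode, KM, KI and α are fitted from kinetics.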

A further assay addresses T2, AKR1C1 (Homo sapiens, UniProt Q04828).
T2 sequence (Q04828 1-323): T1 sequence (P52895 1-323) with V38T, H47R, V54L, S87C, M151V, H170R, L172Q
The assay can be described thus: Inhibition assay for recombinant AKR1C1. The format is biochemical. Conditions: for inhibition at 10 µM: pH 9, read-out: AKR1C1 Inhibition (%) 10 μM. The method in brief:
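Human recombinant AKR1C1 oxidising 1-acenaphthenol (90 µM final) with 2.3 mM NAD⁺, in 0.09 M potassium phosphate pH 9.0, 0.005% Triton X-114, 0.05% DMSO. Test compound is added in DMSO, and 0.1 µM enzyme starts the reaction. NADH rise at 340 nm gives initial velocities. Runs are in duplicate, two independent experiments. IC50 comes from residual activity vs log inhibitor; inhibition type, KM, KI and α come from kinetic fitting.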

The mark [1] stands for this setting: pH 9, read-out: AKR1C2 Inhibition (%) 100 μM.
The mark [2] stands for this setting: pH 9, read-out: AKR1C1 Inhibition (%) 100 μM.

Structures are written as SMILES. Positions count from the first letter of the chain named. Where two headings read alike, the source gives them in different places.

Regarding `C[C@@]12CC[C@@H]3c4cc(Br)c(O)c(Cl)c4CC[C@H]3[C@@H]1CCC2=O` [2_2Br,4Cl, 2-bromo-4-chloro-3-hydroxy-13α-oestra-1,3,5(10)-trien-17-one], the concentration for half-maximal inhibition (IC50) at AKR1C2 amounted to 3100 nM; on AKR1C1 it was 1700 nM. The inhibition at 10 µM at AKR1C2 and at AKR1C1 was 80% each time. Moreover, the inhibition at 100 µM at AKR1C2 (setting [1]) came to 99%; at AKR1C1 (setting [2]) it was 92.3%.

In the case of `C[C@@]12CC[C@@H]3c4cc(Br)c(O)c(I)c4CC[C@H]3[C@@H]1CCC2=O` [2_2Br,4I, 2-bromo-3-hydroxy-4-iodo-13α-oestra-1,3,5(10)-trien-17-one], the IC50 is 4400 nM on AKR1C2 and 7200 nM at AKR1C1. For the same compound, the inhibition at 10 µM worked out at 75% at AKR1C2 and 67% at AKR1C1. For the same compound, the inhibition at 100 µM at AKR1C2 (setting [1]) and at AKR1C1 (setting [2]) was 100% in each case.

As to `C[C@@]12CC[C@@H]3c4cc(Cl)c(O)c(Br)c4CC[C@H]3[C@@H]1CCC2=O` [2_2Cl,4Br, 4-bromo-2-chloro-3-hydroxy-13α-oestra-1,3,5(10)-trien-17-one], the inhibition at 10 µM is 65% at AKR1C2 and 80% at AKR1C1. Moreover, the inhibition at 100 µM at AKR1C2 (setting [1]) is 91.9%; at AKR1C1 (setting [2]), 93.9%. The IC50 on AKR1C1 was 1900 nM.

`C[C@@]12CC[C@@H]3c4cc(Cl)c(O)c(I)c4CC[C@H]3[C@@H]1CCC2=O` [2_2Cl,4I, 2-chloro-3-hydroxy-4-iodo-13α-oestra-1,3,5(10)-trien-17-one]: the IC50 on AKR1C2 turned out to be 4600 nM. In addition, the inhibition at 10 µM is 73% at AKR1C2 and 50% on AKR1C1. Also, the values for the inhibition at 100 µM at AKR1C2 (setting [1]) and at AKR1C1 (setting [2]) were 89.2% and 82.6%, respectively.

For `C[C@@]12CC[C@@H]3c4cc(I)c(O)c(Br)c4CC[C@H]3[C@@H]1CCC2=O` [2_2I,4Br, 4-bromo-3-hydroxy-2-iodo-13α-oestra-1,3,5(10)-trien-17-one], the inhibition at 10 µM on AKR1C2 is 59.5%; on AKR1C1, 90.7%. Further, the inhibition at 100 µM at AKR1C2 (setting [1]) was found to be 74.7%; on AKR1C2 (read-out: Biological activity AKR1C2 (biological inhibition at 100 μM)), 74.7%; at AKR1C1 (setting [2]), 93.4%; on AKR1C1 (read-out: Biological activity AKR1C1 (biological inhibition at 100 μM)) it was 93.4%. For the same compound, the IC50 at AKR1C1 was 700 nM. Further, the Ki on AKR1C1 was 570 nM. The “Type of inhibition of AKR1C1” value on AKR1C1 (kinetic studies) is recorded as “mixed type of inhibition”.

`C[C@@]12CC[C@@H]3c4cc(I)c(O)c(Cl)c4CC[C@H]3[C@@H]1CCC2=O` [2_2I,4Cl, 4-chloro-3-hydroxy-2-iodo-13α-oestra-1,3,5(10)-trien-17-one]: the IC50 at AKR1C2 worked out at 7100 nM; on AKR1C1, 800 nM. Besides, the inhibition at 10 µM at AKR1C2 stood at 73%; on AKR1C1, 90%. Besides, the inhibition at 100 µM at AKR1C2 (setting [1]) came out at 87.5%; at AKR1C1 (setting [2]), 99%.

Values taken from publication PMC8266253 (Journal of Enzyme Inhibition and Medicinal Chemistry, 2021).
